Rev-RRE block = HIV-1 Rev-RRE binding inhibitors, primary screen, biochemical, FRET, protein-RNA interaction. P05866. Rev peptide-RRE RNA binding. inhibition, % at 8 µM. 97,000 compounds, 0.79% hits. AID 704, 2007;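 active means inhibition above the screen-wide mean plus 3 SD, cut at about 35% in these data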;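 further: 0% = median DMSO wells and 100% = median Neomycin B control wells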
Target sequence (P05866 whole entry, looked up): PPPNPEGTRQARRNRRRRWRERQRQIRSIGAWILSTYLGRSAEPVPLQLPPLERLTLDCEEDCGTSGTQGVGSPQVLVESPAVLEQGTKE
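assay system = Cy5-tagged RRE RNA duplex with fluorescein-tagged Rev peptide | incubation = 5 + 15 min at 25 °C | also added = labelled Rev peptide | measure = % inhibition of FRET ratio versus controls | benchmarks = DMSO wells as 0% and neomycin B wells as 100% inhibition | measured by = FRET fluorescence readout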
FAK inh = FAK kinase inhibitors, primary screen, biochemical; Focal adhesion kinase 1 (Homo sapiens), Q05397; biochemical FAK kinase activity assay; inhibition, %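 (tested at 7 µM)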; 97,000 compounds, 0.84% hits; AID 727, 2007; in the data active means inhibition above about 19%;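 further: 0% = DMSO and 100% = reference compound high control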
Measles CPE = compounds protecting cells from measles virus cytopathic effect, primary screen, measles RdRp inhibitor project, single point, MLSMR library, absorbance; Measles virus-infected cells, CPE protection; protection (pct of control), % at 4 µM; 140,000 compounds, 1.5% hits; AID 841, 2007; in the data active means protection mostly above about 24%, no sharp cut-off; inactive means mostly below about 26%
IL1B cytotox = cytotoxicity in IL-1B stimulated HUVEC, primary screen, cytotoxicity control for IL-1B NFkB translocation project, imaging, Hoechst nuclear count, IL-1B stimulus; 94,000 compounds, 0.41% hits; HUVEC cell count loss; cell count reduction, % at 2 µM; AID 845, 2007;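 active means cell count reduction more than 3 SD above the screen-wide mean, cut at about 70% in these data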;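 further: normalized per plate to untreated control cells as the no-loss baseline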
NFkB transloc inh = inhibitors of IL-1B driven NFkB p65 nuclear import, primary screen, imaging, HUVEC, IL-1B stimulus, high-content imaging | 94,000 compounds, 0.43% hits | HUVEC IL-1B NFkB p65 nuclear translocation imaging | inhibition, % at 2 µM | AID 796, 2007;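 active means inhibition above about 30% together with a positive call from visual inspection of the well image, limit read from the data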;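 further: nuclear over cytoplasmic p65 intensity ratio measured by imaging; 0% = IL-1B stimulated DMSO wells and 100% = unstimulated DMSO wells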
NFkB transloc pot = enhancers of NFkB p65 translocation in HUVEC – imaging, IL-1B stimulus, high-content imaging, primary screen. HUVEC IL-1B NFkB p65 nuclear translocation imaging. activation, % at 2 µM. 94,000 compounds, 0.3% hits. AID 819, 2007;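 active means activation above 40%, about the mean plus 3 SD, also judged a hit on visual image review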;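 further: percent activation is computed from the nuclear over cytoplasmic p65 intensity ratio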
Starred values were filed as active, the others as inactive; · = no result shown; [ ] = another dose, or the depositor's remark. In the library only some 3.3% were active in any assay of this set; here they are far more common.

SMILES	Rev-RRE block	FAK inh	Measles CPE	IL1B cytotox	NFkB transloc inh	NFkB transloc pot
O=C(c1ccc(F)cc1)N1CCN=C1c1ccccc1	·	·	8	·	·	·
CC(C)NC(=O)COC(=O)/C=C/c1ccc(F)cc1	·	·	15	·	·	·
NC(=O)C1(N2CCCCC2)CCN(C(=O)c2cccs2)CC1	1	1	16	8	-40	40*
C=CCNCc1cccn1-c1sc2c(c1C#N)CCCC2	7	-2	3	8	31*	-31
O=C(c1cc([N+](=O)[O-])ccc1N1CCCCC1)N1CCCCC1	1	5	38	2	8	-7
O/N=C/c1ccc(OCc2ccccc2)c(Br)c1	·	·	42*	·	·	·
O=C(CCC(=O)OCC(=O)c1ccc([N+](=O)[O-])cc1)NC1CCCCC1	·	·	2	·	·	·
Cc1ccc(N2CC(C(=O)Nc3nccs3)CC2=O)cc1Cl (stereo not given)	11	-1	4	9	-4	-2
O=C(CN1CCCCC1)Nc1ccc(S(=O)(=O)NC2CCCCC2)cc1	-3	-5	7	3	0	0
CC1=CC(C#N)(C#N)C(C#N)(C#N)C(c2ccccc2)N1 (stereo not given)	52*	4	4	-7	-7	7
Nc1c(C(=O)NCC2CCCO2)sc2nc3c(c(-c4ccco4)c12)CC/C3=C\c1ccco1 (stereo not given)	·	·	5	·	·	·
CSc1nc(-c2ccc(F)cc2)cc(=O)[nH]1	·	·	3	·	·	·
Cc1cc(C)cc(NC(=O)Cn2c(-c3ccccc3Cl)nc3ccccc32)c1	·	·	35*	·	·	·
CCNS(=O)(=O)c1ccc(CCC(=O)NCCC2=CCCCC2)cc1	·	·	3	·	·	·
CCOc1ccc(C(=O)SC2=NCCS2)cc1	3	0	30*	4	10	6
O=C(c1cccc(C(=O)N2CCN(c3ncccn3)CC2)c1)N1CCN(c2ncccn2)CC1	8	0	10	15	10	-10
CSc1nc(SCC(N)=O)c2c3c(sc2n1)CN(C)CC3	14	16	12	-11	-9	9
COc1cccc(C2CC(c3ccc(C)cc3)n3nc(N)nc3N2)c1 (stereo not given)	·	·	9	·	·	·
COc1ccc(-n2nnnc2/C=C\Nc2ccccc2C(=O)c2ccccc2)cc1	1	3	31*	-32	27	-27
COc1ccc(C2=CSC3=C(C(=O)c4cccc(S(=O)(=O)N(C)C)c4)CCN23)cc1	10	4	16	-8	-2	2
CC1=CC(C)(C)Nc2ccc(OC(=O)CN3C(=O)c4cccc5cccc(c45)C3=O)cc21	14	10	45*	32	6	-6
Cc1ccccc1NC(=O)/C=C/c1cccc(C(F)(F)F)c1	7	0	24	18	-1	8
COc1ccc(C2CC(C(F)(F)F)n3ncc(C(=O)NCC4CCCO4)c3N2)cc1OC (stereo not given)	5	0	32*	-12	0	0
O=C(CN1CCOCC1)Nc1ccccc1Cl	4	3	60*	10	4	-4
O=C1/C(=C/Nc2ccc3c(c2)OCO3)CCc2ccccc21	46*	1	16	-10	-18	18
SMILES	Rev-RRE block	FAK inh	Measles CPE	IL1B cytotox	NFkB transloc inh	NFkB transloc pot
COc1ccccc1NC(=O)c1nn(-c2ccccc2)ccc1=O	5	2	19	-8	2	-2
COc1cc(C2C(C#N)=C(N)OC3=C2C(=O)CCC3)c([N+](=O)[O-])cc1OC (stereo not given)	48*	-6	12	-51	-12	11
COc1ccc(-c2[nH]ncc2/C=C(/C#N)C(=O)NC2CCCCC2)cc1	8	4	15	7	-16	16
COC(=O)[C@H](C)NC(=O)Nc1cccc(C(F)(F)F)c1	4	-1	3	-2	-20	20
Cc1cccc2cc(C#N)c(SCCN3CCCCC3)nc12	13	-1	·	84*	97*	-97
O=C1c2ccccc2-c2cccc(C(=O)N3CCCCCC3)c21	·	·	29*	·	·	·
O=C(NC1=NCCS1)C1Cc2ccccc2CN1C(=O)c1ccccc1 (stereo not given)	2	-1	29*	-20	-27	27
